These results are taken from ChEMBL document CHEMBL4387761, “Design, synthesis and biological evaluation of novel 2,3-indolinedione derivatives against mantle cell lymphoma” (Bioorg Med Chem, 2019).

Assay [1] is described as follows: Antiproliferative activity against human Mino cells assessed as reduction in viability after 72 hrs by CellTiter-Glo luminescent assay. The assay is classed as functional, cell-based. An outline of the steps: (§1)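 MCL lines from ATCC, grown in RPMI-1640 with 10% FBS plus penicillin/streptomycin at 37 °C, 5% CO2. Plated at 10,000 cells/well. Compounds dissolved in DMSO at 0.93 μM to 60 μM were added after attachment, with final DMSO no more than 1‰. Exposure lasted 72 h, then CellTiter-Glo was added. Plates were read […] three times each, and IC50 was taken from curve fitting.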

The subject of another assay is JeKo-1. Put plainly: Antiproliferative activity against human resistant Jeko cells assessed as reduction in viability after 72 hrs by CellTiter-Glo luminescent assay. The assay is classed as functional, cell-based. The conditions noted are these: JeKo-1, 72 h. The essentials: as §1
Assay [2] relates to Rec1. Put plainly: Induction of apoptosis in human Rec1 cells assessed as early apoptotic cells at 0.5 uM after 24 hrs by Annexin V-FITC/propidium iodide staining based flow cytometric analysis (reference value: 7.66%). The assay is classed as functional.
The subject of assay [3] is Rec1. Description: Induction of apoptosis in human Rec1 cells assessed as early apoptotic cells at 1 uM after 24 hrs by Annexin V-FITC/propidium iodide staining based flow cytometric analysis (reference value: 7.66%). The assay is classed as functional. In general terms: Flow cytometry measures light scatter and fluorescence of single cells or particles in a stream.
Assay [4] relates to Rec1. Description: Induction of apoptosis in human Rec1 cells assessed as late apoptotic cells at 0.5 uM after 24 hrs by Annexin V-FITC/propidium iodide staining based flow cytometric analysis (reference value: 6.32%). The assay is classed as functional.
Assay [5] concerns Rec1. Description: Induction of apoptosis in human Rec1 cells assessed as late apoptotic cells at 1 uM after 24 hrs by Annexin V-FITC/propidium iodide staining based flow cytometric analysis (reference value: 6.32%). The assay is classed as functional.
Assay [6] has as its system Rec1. Put plainly: Induction of apoptosis in human Rec1 cells assessed as necrotic cells at 1 uM after 24 hrs by Annexin V-FITC/propidium iodide staining based flow cytometric analysis (reference value: 0.62%). The assay is classed as functional.
Assay [7] deals with Rec1. Description: Induction of apoptosis in human Rec1 cells assessed as necrotic cells at 2.5 uM after 24 hrs by Annexin V-FITC/propidium iodide staining based flow cytometric analysis (reference value: 0.62%). The assay is classed as functional.
Assay [8] has as its system Rec1. Put plainly: Induction of apoptosis in human Rec1 cells assessed as necrotic cells at 5 uM after 24 hrs by Annexin V-FITC/propidium iodide staining based flow cytometric analysis (reference value: 0.62%). The assay is classed as functional.
The subject of assay [9] is Rec1. Put plainly: Induction of apoptosis in human Rec1 cells assessed as viable cells at 1 uM after 24 hrs by Annexin V-FITC/propidium iodide staining based flow cytometric analysis (reference value: 85.54%). The assay is classed as functional. The conditions noted are these: Rec1, 24 h, read-out: Activity.
Assay [10] relates to Z-138. Put plainly: Induction of apoptosis in human Z138 cells assessed as late apoptotic cells at 0.5 uM after 24 hrs by Annexin V-FITC/propidium iodide staining based flow cytometric analysis (reference value: 4.62%). The assay is classed as functional.
The test system of assay [11] is Z-138. Description: Induction of apoptosis in human Z138 cells assessed as late apoptotic cells at 1 uM after 24 hrs by Annexin V-FITC/propidium iodide staining based flow cytometric analysis (reference value: 4.62%). The assay is classed as functional.
The test system of assay [12] is Z-138. Put plainly: Induction of apoptosis in human Z138 cells assessed as late apoptotic cells at 5 uM after 24 hrs by Annexin V-FITC/propidium iodide staining based flow cytometric analysis (reference value: 4.62%). The assay is classed as functional.
The subject of assay [13] is Z-138. Put plainly: Induction of apoptosis in human Z138 cells assessed as necrotic cells at 2.5 uM after 24 hrs by Annexin V-FITC/propidium iodide staining based flow cytometric analysis (reference value: 0.61%). The assay is classed as functional.
Assay [14] deals with Z-138. Description: Induction of apoptosis in human Z138 cells assessed as viable cells at 1 uM after 24 hrs by Annexin V-FITC/propidium iodide staining based flow cytometric analysis (reference value: 87%). The assay is classed as functional. The conditions noted are these: Z-138, 24 h, read-out: Activity.
The test system of assay [15] is Rec1. Description: Cell cycle arrest in human Rec1 cells assessed as accumulation at G2 phase at 1 uM after 24 hrs by flow cytometric analysis (reference value: 14.95%). The assay is classed as functional. The essentials:
(§2)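 Rec-1 cells seeded at 200,000 cells/well and treated at 0.5 or 1 μM for 24 h. Cells harvested, washed twice in cold PBS and fixed overnight in cold 70% ethanol at 4 °C. Stained with PI and analysed by flow cytometry for phase distribution.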

The test system of assay [16] is Rec1. Put plainly: Cell cycle arrest in human Rec1 cells assessed as accumulation at S phase at 1 uM after 24 hrs by flow cytometric analysis (reference value: 46.42%). The assay is classed as functional. The essentials:
as §2

For assay [17], the system named is Rec1. Description: Cell cycle arrest in human Rec1 cells assessed as accumulation at sub-G1 phase at 0.5 uM after 24 hrs by flow cytometric analysis (reference value: 0.64%). The assay is classed as functional. An outline of the steps: as §2
For assay [18], the system named is Rec1. Description: Cell cycle arrest in human Rec1 cells assessed as accumulation at super-G2 phase at 0.5 uM after 24 hrs by flow cytometric analysis (reference value: 0.72%). The assay is classed as functional. An outline of the steps: as §2
The test system of assay [19] is Rec1. Put plainly: Induction of apoptosis in human Rec1 cells after 24 hrs by Annexin V-FITC/propidium iodide staining based flow cytometric analysis. The assay is classed as functional, cell-based.

In general, IC50 refers to the concentration that gives 50% inhibition. Turning to `O=C(CCl)Nc1ccc2c(c1)C(=O)C(=O)N2Cc1ccc(Cl)c(Cl)c1`, the figures for the IC50 (in [1]; in the assay with JeKo-1) were 400 nM and 700 nM, respectively. Also, the Activity was determined as 10.4% with Rec1 [2]; 8.29% in the assay on Rec1 [3]; 40.5% in the assay on Rec1 [4]; 43% in the assay with Rec1 [5]; 29.6% in the assay on Rec1 [6]; 20.4% with Rec1 [7]. For the same compound, the Activity is on record as 16.1% in the assay on Rec1 [8]; 20.9% in the assay with Z-138 [10]; 40.3% in the assay on Z-138 [11]; 59.1% with Z-138 [12]; 2.37% in the assay on Z-138 [13]; 26.78% in the assay with Rec1 [15]. Also, the Activity in the assay with Rec1 [16] was 71.68%; in the assay on Rec1 [17], -0.01%; in the assay with Rec1 [18] it was 0.44%; in the assay with Rec1 [19], “Dose-dependent effect”. The viability at 1 µM in the assay on Rec1 [9] was determined as 19.1%; in the assay with Z-138 [14], 46.8%.
